This note sets out measurements from ChEMBL document CHEMBL4513216, “Probing the Open Global Health Chemical Diversity Library for Multistage-Active Starting Points for Next-Generation Antimalarials” (ACS Infect Dis, 2020).

This data set can be described thus: Toxicity liver stage against HepG2, at 10uM. The following applies: human, HepG2-A16-CD81EGFP cells; read-out: INHIBITION
Type of data set: cell-based. On the set-up: test concentration 10 uM, cell line HepG2-A16-CD81EGFP. In outline:
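Uninfected HepG2-A16-CD81EGFP cells, 3 × 10^3 per well, 1536-well, plated on prespotted compound at 10 μM final, parasite-free screening media added to match infected plates; puromycin 10 μM positive, DMSO 0.5% negative; run in parallel with 48 h PbLuc assay at 37 °C, 5% CO2; viability by CellTiter-Glo luminescence, normalized to controls.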
Consider `O=C(NCc1ccccn1)NCC(c1ccco1)N1CCCC1` (configuration not stated), for which the cytotoxicity at 10 µM was -2.56%. On to `O=C(CCc1ccsc1)NS(=O)(=O)Cc1ccon1`, for which the cytotoxicity at 10 µM is -12.6%.

Take `CNC(=O)CN1CCO[C@H]2CN(CC3CCOC3)C[C@H]21` (some centres not stated): the cytotoxicity at 10 µM was determined as 7.64%. Take `CCc1ccc(C(COC)NC(=O)c2ccc(NC(C)=O)cc2)o1` (configuration not stated): the cytotoxicity at 10 µM was -3.91%. Under `CC(C)N(CC(N)=O)Cc1csc(Cc2ccccc2)n1` stands -2.32%; under `CN(C)C[C@H]1OC[C@@H]2CCN(C(=O)c3ccc[nH]3)C[C@@H]21`, 5.41%; under `O=C(C[C@@H]1COC[C@H]2CN(Cc3ccccn3)C[C@@H]12)N1CCOCC1`, -1.63%. `Cc1cc2cc(CNC3CCN(CC4CCOC4)CC3)oc2cc1C` (configuration not stated): the cytotoxicity at 10 µM is -8.14%. Under `Cc1nnc(CSc2ccc(C(F)(F)F)cn2)o1` stands -6.51%.

For the molecule `CC(C)(C)C(NC(=O)CCS(C)(=O)=O)c1ccc(F)cc1F` (configuration not stated), the cytotoxicity at 10 µM was -0.189%. As to `CSCC(=O)N(C)Cc1ccccc1`, the cytotoxicity at 10 µM was -2.34%.

As for `CC(C)NC(=O)N1C[C@H](OCc2cccnc2)[C@H]2COC[C@H]21`, the cytotoxicity at 10 µM came to 6.43%. For `CN(Cc1nc(Cc2cccc(C(F)(F)F)c2)no1)C1CCOCC1`, the cytotoxicity at 10 µM worked out at 6.39%. Under `Cc1n[nH]c(C2CN(CC(=O)NCCc3ccccc3C)CCO2)n1` (configuration not stated) stands -3.94%; under `CS(=O)(=O)CCn1ccc(NC(=O)c2c(F)cccc2F)n1`, 18.2%; under `Cn1cccc1-c1cc(C(=O)NCCCc2csc(N)n2)[nH]n1`, -8.9%. With `CC(C)c1nn(C)c(N2CCOCC2)c1CNCC(=O)N(C)C`, the cytotoxicity at 10 µM was -4.3%. On to `CC1CCc2nn(CCNC(=O)Cc3cccs3)c(=O)cc2C1` (configuration not stated), for which the cytotoxicity at 10 µM stood at 6.83%.

For `CC(C)(C)OC(=O)N1CCCc2ccc(NCc3ncc[nH]3)cc21`, the cytotoxicity at 10 µM is -5.99%. To `COC(=O)c1ccc(C(=O)NCc2nn(C)c3c2COCC3)cc1` belongs 7.91%; to `O=C(c1cccnc1)N1CCOCC2(CCN(c3ncccn3)C2)C1` (configuration not stated), 8.88%. Regarding `CCC(C#N)NC(=O)c1ccc(Oc2cccnc2)cc1` (configuration not stated), the cytotoxicity at 10 µM was -5.82%.

Consider `CCN(CC)Cc1ccc(C(=O)N2CCCCC2Cn2cccn2)o1` (configuration not stated), for which the cytotoxicity at 10 µM is -7.89%. To `O=C(NCc1nncn1C1CC1)c1cccnc1Oc1ccccc1` belongs 1.57%. Consider `O=C(NCCCC(=O)N1Cc2ccccc2C1)NCc1cccnc1`, for which the cytotoxicity at 10 µM came out at 11.9%.

Regarding `CN(C(=O)c1cccc(Cl)c1)C1CCN(c2ccccn2)CC1`, the cytotoxicity at 10 µM was -8.8%. As for `CC(=O)NCCOc1cccc(Br)c1`, the cytotoxicity at 10 µM is -3.06%. As for `Cn1ccnc1CN1CCN(CC(O)c2cccc(F)c2)CC1` (configuration not stated), the cytotoxicity at 10 µM amounted to 1.59%. Take `CC(O)CN(C(=O)NC1CCN(CC2CCCCC2)CC1)C(C)C` (configuration not stated): the cytotoxicity at 10 µM was found to be 7.46%.

For the molecule `CCOC(=O)c1sc2ccsc2c1CN`, the cytotoxicity at 10 µM is -1.86%. To `CC(=O)N1C[C@H]2CCCC(N3CCN(c4ncccn4)CC3)[C@H]2C1` (some centres not stated) belongs 9.46%. To `O=c1cc(CN2CC[C@@H]3CC[C@H](C2)N3)c2cccc3c2n1CCC3` belongs 9.64%.

On to `O=C1CC(c2ccccc2)c2c(c(C(=O)O)cn2-c2ccccc2)N1` (configuration not stated), for which the cytotoxicity at 10 µM is -0.0616%. To `O=C(c1nc(=O)[nH]c2ccccc12)N1CCCC2(CCNC2)C1` (configuration not stated) belongs -3.64%. For the molecule `CCn1cc(CN2CCCN(C(=O)c3ccoc3C)CC2)cn1`, the cytotoxicity at 10 µM was -6.67%. To `COC(=O)CCN1CCCC1c1ccccc1Cl` (configuration not stated) belongs 19.6%; to `Cc1ncc2c(n1)CCCC2NC(=O)c1ccc(Cn2cccn2)cc1` (configuration not stated), -7.55%. To `Oc1ccc(CCC2CCCCN2Cc2noc(C3CC3)n2)cc1` (configuration not stated) belongs 0.55%. For `O=C(CSc1ccccn1)N1CCC(OCc2cccnc2)CC1`, the cytotoxicity at 10 µM is -3.84%. Under `Cc1nc[nH]c1-c1nccn1CCN1CCCC1=O` stands -6.88%; under `CCOC(C)c1nc(CNc2cccc(Cl)c2OC)cs1` (configuration not stated), 6.16%. Under `Cc1nn(CCC(=O)N(C)Cc2c(Cl)cnn2C)cc1Br` stands 1.29%.

`C[S+]([O-])CCNC(=O)N1CCSC(C)(C)C1` (configuration not stated): the cytotoxicity at 10 µM was -0.0105%.

As for `Cc1nc(C(=O)N2CCN(C(=O)N(C)C)[C@@H]3CS(=O)(=O)C[C@@H]32)cs1`, the cytotoxicity at 10 µM was found to be 4.96%. With `COC(=O)CNC(=O)C(C)Oc1ccccc1C(F)(F)F` (configuration not stated), the cytotoxicity at 10 µM was found to be 6.08%.

Regarding `O=C(Nc1ccccc1)C1=NOC2(CCNCC2)C1`, the cytotoxicity at 10 µM was 5.77%.

In the case of `C[C@H](NC(=O)OC(C)(C)C)c1nnc(S(=O)(=O)Cc2cccc(F)c2)o1`, the cytotoxicity at 10 µM is -6.91%. Under `Cc1[nH]ncc1CCCNC(=O)N1CCC(CC(N)=O)CC1` stands 5.45%; under `O=C(c1ccccc1OCC1CC1)N1CCCC1Cn1cccn1` (configuration not stated), -6.77%; under `CN(Cc1cccnc1)Cc1cn2c(n1)CN(C1CCOCC1)CC2`, 8.94%.

Regarding `Cc1nc(CN2CCCN(C(=O)c3c(C)noc3C)CC2)cs1`, the cytotoxicity at 10 µM was -2.87%. On to `CN(C)Cc1ccc(C2CCCCN2C(=O)c2cccnn2)cc1` (configuration not stated), for which the cytotoxicity at 10 µM was -3.29%. Consider `COCC(=O)N1C[C@@H]2COC[C@]2(COC)C1`, for which the cytotoxicity at 10 µM is 5.44%. To `Cc1ccoc1C(=O)N1CC(C(=O)NCC2CC2)C2(CCOCC2)C1` (configuration not stated) belongs -3%; to `COc1c(CNCCNC(=O)c2cccs2)c(C)nn1C`, -0.373%.

With `Cc1nc(C)n(CC2CN(S(C)(=O)=O)Cc3nccn3C2)n1` (configuration not stated), the cytotoxicity at 10 µM is -140%. Under `Cc1ccnc(NCCNC(=O)CCNC(=O)c2ccccc2F)c1` stands 1.5%. To `COCCC(=O)NCc1cccnc1-n1cnc2ccccc21` belongs -8.42%; to `C=C(C)COc1ccccc1C(=O)N1CCC(C(=O)NCC)C1` (configuration not stated), 8.89%. To `O=S1(=O)C[C@@H]2[C@H](C1)N(Cc1ncc[nH]1)CCN2CCCc1ccccc1` belongs 0.662%; to `Cc1nn(S(=O)(=O)c2ccc(Cl)cc2)c(C)c1C`, 15.1%. `CN(CC1CC1)c1ccc2ccc(C(=O)NCCc3ccccc3)cn12`: the cytotoxicity at 10 µM is -1.83%.

Take `Cc1nc(Nc2nccs2)cc(C2CCCN2C2CCOCC2)n1` (configuration not stated): the cytotoxicity at 10 µM was -7.08%. Under `CC1N(c2cnn(C)c2)C(=O)COC12CCN(c1ccccn1)CC2` (configuration not stated) stands -5.31%; under `O=C(O)Cc1cccc(-n2ccnc2-c2ccc(Cl)s2)c1`, 0.185%. For `Cc1nnc2n1CCN(CC(=O)Nc1cc(C(C)C)no1)C2`, the cytotoxicity at 10 µM is -6.93%. To `Cc1nc(C)n(CC2CCCN2CC(=O)N(C)Cc2ccc(C)o2)n1` (configuration not stated) belongs 8.52%; to `OCCn1cc(CN2CCN(CCOc3ccccc3F)CC2)cn1`, -5.72%; to `CC(C)Oc1ccc(C(=O)N2CCCSCC2CN(C)C)cc1` (configuration not stated), 9.9%.

On to `COc1cc(O)cc2c1C(=O)CC(c1ccc(O)cc1)O2` (configuration not stated), for which the cytotoxicity at 10 µM is -3.07%. In the case of `CC(C)NC(=O)C1CCC2(CCN(c3ncccn3)CC2)CO1` (configuration not stated), the cytotoxicity at 10 µM was found to be 0.442%.

For `Cn1nc(CN2CCOCC2)c2c1CN(C(=O)c1ccc[nH]1)C2`, the cytotoxicity at 10 µM came to 8.46%. To `Cc1ccn(CCC(=O)NCCc2ccco2)n1` belongs -4.81%; to `Cc1noc(C)c1CN1CCC2(CC1)C(c1ccccc1)CC(=O)N2C` (configuration not stated), -105%. On to `Cc1nnc(CN2CCN(CCOc3ccccc3C#N)CC2)n1C`, for which the cytotoxicity at 10 µM was -5.8%.

As to `COCCCn1ccc(NCc2cnc(C(C)(C)C)s2)n1`, the cytotoxicity at 10 µM amounted to 5.91%.

`Cc1nc(CN2CCCC(N(C)CCc3ccncc3)C2)no1` (configuration not stated): the cytotoxicity at 10 µM was -6.93%. To `Cc1ccc(-c2nnc(CN3CCOCC(CO)C3)o2)n1C` (configuration not stated) belongs -3.28%; to `COc1ncccc1CN1C[C@@H]2COC[C@]2(CNS(C)(=O)=O)C1`, 8.01%; to `O=C(c1cc[nH]n1)N1CCCC1c1cc(Nc2ccccn2)n[nH]1` (configuration not stated), -13.8%. To `CCOCC(=O)N1CCC(C2CCN(Cc3ccc(Cl)cc3)C2)CC1` (configuration not stated) belongs -9.15%.

Consider `c1ccc(-c2cc(CNCCCC3CCOC3)c3nnnn3c2)cc1` (configuration not stated), for which the cytotoxicity at 10 µM is -22.3%. To `N#Cc1cccc(S(=O)(=O)N(CC2CCC2)c2cn[nH]c2)c1` belongs 10.9%; to `Cc1ccc(C(O)CNCc2c(C(C)C)nn(C)c2N(C)C)cc1` (configuration not stated), -11.8%; to `O=C(N1CC(c2cccnc2)C1)C1(c2ccc(F)cc2)CCOCC1`, -14.5%. With `Nc1cc(CCC2CN(Cc3ccc4cc[nH]c4c3)CCO2)ccn1` (configuration not stated), the cytotoxicity at 10 µM is -10.6%. Under `CCC1CN(CC(=O)Nc2cc(C)nn2C)CCO1` (configuration not stated) stands 1.14%; under `Cc1nc(C)n(CC2CN(CCc3ccccn3)CCO2)n1` (configuration not stated), 4.89%; under `COCCN1CCN(Cc2ccoc2)Cc2cccnc21`, -75%. To `NCC1CCC(C(NC(=O)c2ccccn2)c2ccccn2)CC1` (configuration not stated) belongs 2%; to `CCN(CC)C(CNS(=O)(=O)c1ccc(C(C)=O)cc1)c1ccco1` (configuration not stated), -20.1%. Take `CC(c1ccon1)N(C)C(=O)C1CCN(C2CCCCC2)CC1` (configuration not stated): the cytotoxicity at 10 µM is -20.2%. To `CCOCCC(=O)NC1(c2cccc(Br)c2)CC1` belongs 7.53%; to `CC[C@H](C)[C@@H](CO)NC(C)Cc1ccc(C)cc1` (some centres not stated), -4.48%; to `Cc1nn(-c2ccccc2)c(C)c1-c1ccnc(N2CCCOCC2)n1`, -11.3%. With `Cc1cc(C)n(CC2CN(Cc3cccc(C(N)=O)c3)CCO2)n1` (configuration not stated), the cytotoxicity at 10 µM is -4.97%. As to `CCn1nc(C)c2c1cnn2CCNS(=O)(=O)c1cccs1`, the cytotoxicity at 10 µM was found to be 4.51%.
